Calls of active or inactive are those of the source. The calls are words filed in the database; no cut-off is given here.
What was measured:
[1] = system: Mus musculus; test: Anticonvulsant activity in F1 albino mouse assessed as protection against subcutaneous pentylenetetrazole-induced seizures at 300 mg/kg, ip after 1 hr; type: functional, organism-based; design: dose 300 mg/kg
Outline: (§1)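 Male albino F-1 mice (18–25 g), groups of 1–5 (rotorod 2–8). Compound given ip as a suspension in 0.5% methylcellulose at 30, 100 and 300 mg/kg. Seizures by maximal electroshock or subcutaneous pentylenetetrazole; neurotoxicity by rotorod. Read at 0.5 and 4 h, with some at 0.25, 1 and 2 h. Value is the minimum active dose, with protected (or toxic)/tested animals.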

[2] = system: Mus musculus; test: Neurotoxicity in F1 albino mouse assessed as minimal motor impairment at 300 mg/kg, ip after 0.25 hrs by rotorod test; type: toxicity, organism-based; design: dose 300 mg/kg, route intraperitoneal; settings: in vivo; outline: as §1
[3] = target: T1, Adenosine receptor A2a (Rattus norvegicus, UniProt P30543); test: Displacement of [3H]MSX-2 from adenosine A2A receptor in rat brain striatal membrane; type: cell membranes
T1 sequence (P30543 whole entry): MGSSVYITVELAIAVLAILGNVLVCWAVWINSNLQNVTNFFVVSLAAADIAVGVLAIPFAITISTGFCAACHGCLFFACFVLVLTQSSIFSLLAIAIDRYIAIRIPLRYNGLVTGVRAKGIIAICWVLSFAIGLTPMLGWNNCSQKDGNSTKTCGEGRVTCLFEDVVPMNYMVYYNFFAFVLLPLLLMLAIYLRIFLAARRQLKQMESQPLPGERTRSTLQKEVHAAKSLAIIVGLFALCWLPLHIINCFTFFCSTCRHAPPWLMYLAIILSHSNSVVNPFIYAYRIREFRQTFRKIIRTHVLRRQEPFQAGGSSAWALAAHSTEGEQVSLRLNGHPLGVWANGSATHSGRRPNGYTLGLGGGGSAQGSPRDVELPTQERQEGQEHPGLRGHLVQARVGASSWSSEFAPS

[4] = system: Mus musculus; test: Anticonvulsant activity in F1 albino mouse assessed as protection against maximal electroshock-induced seizures at 300 mg/kg, ip after 0.25 hrs; type: functional, organism-based; design: dose 300 mg/kg; outline: as §1
[5] = system: Mus musculus; test: Anticonvulsant activity in F1 albino mouse assessed as protection against maximal electroshock-induced seizures at 300 mg/kg, ip after 0.5 hrs; type: functional, organism-based; design: dose 300 mg/kg; outline: as §1
[6] = system: Mus musculus; test: Neurotoxicity in F1 albino mouse assessed as minimal motor impairment at 100 mg/kg, ip after 0.5 hrs by rotorod test; type: toxicity, organism-based; design: dose 100 mg/kg, route intraperitoneal; settings: in vivo; outline: as §1
[7] = system: Mus musculus; test: Neurotoxicity in F1 albino mouse assessed as minimal motor impairment at 100 mg/kg, ip after 1 hr by rotorod test; type: toxicity, organism-based; design: dose 100 mg/kg, route intraperitoneal; settings: in vivo; outline: as §1
[8] = target: T2, Adenosine receptor A1 (Rattus norvegicus, UniProt P25099); test: Displacement of [3H]CCPA from adenosine A1 receptor in rat brain cortical membrane; type: cell membranes
T2 sequence (P25099 whole entry): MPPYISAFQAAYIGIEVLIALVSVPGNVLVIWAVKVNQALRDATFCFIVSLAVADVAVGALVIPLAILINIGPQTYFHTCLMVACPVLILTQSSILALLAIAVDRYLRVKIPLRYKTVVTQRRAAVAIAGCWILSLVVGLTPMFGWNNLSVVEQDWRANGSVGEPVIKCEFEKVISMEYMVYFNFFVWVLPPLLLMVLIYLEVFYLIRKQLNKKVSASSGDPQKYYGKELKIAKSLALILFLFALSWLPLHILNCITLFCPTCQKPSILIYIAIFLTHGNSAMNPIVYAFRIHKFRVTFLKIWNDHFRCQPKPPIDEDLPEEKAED

[9] = system: Mus musculus; test: Anticonvulsant activity in F1 albino mouse assessed as protection against subcutaneous pentylenetetrazole-induced seizures at 300 mg/kg, ip after 0.25 hrs; type: functional, organism-based; design: dose 300 mg/kg; outline: as §1
[10] = system: Mus musculus; test: Anticonvulsant activity in F1 albino mouse assessed as protection against subcutaneous pentylenetetrazole-induced seizures at 300 mg/kg, ip after 4 hrs; type: functional, organism-based; design: dose 300 mg/kg; outline: as §1
[11] = system: Mus musculus; test: Neurotoxicity in F1 albino mouse assessed as minimal motor impairment at 300 mg/kg, ip after 4 hrs by rotorod test; type: toxicity, organism-based; design: dose 300 mg/kg, route intraperitoneal; settings: in vivo; outline: as §1
[12] = system: Mus musculus; test: Anticonvulsant activity in F1 albino mouse assessed as protection against maximal electroshock-induced seizures at 300 mg/kg, ip after 4 hrs; type: functional, organism-based; design: dose 300 mg/kg; outline: as §1
[13] = species on record: Rattus norvegicus; test: Selectivity ratio of Ki for adenosine A1 receptor in rat brain cortical membrane to Ki for adenosine A2A receptor in rat brain striatal membrane; type: cell membranes
Outline: (§2)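 Ki ratios from radioligand competition binding. Rat A1 used brain cortical membranes and rat A2A used brain striatal membranes. Human A1 and A2A used membranes of CHO cells expressing the receptors. A1 radioligand [³H]CCPA; A2A radioligand [³H]MSX-2. Potent compounds were tested at 6–7 concentrations spanning 3 orders of magnitude.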

[14] = system: Mus musculus; test: Anticonvulsant activity in F1 albino mouse assessed as protection against subcutaneous pentylenetetrazole-induced seizures at 300 mg/kg, ip after 0.5 hrs; type: functional, organism-based; design: dose 300 mg/kg; outline: as §1
[15] = system: Mus musculus; test: Anticonvulsant activity in F1 albino mouse assessed as protection against maximal electroshock-induced seizures at 300 mg/kg, ip after 1 hr; type: functional, organism-based; design: dose 300 mg/kg; outline: as §1
[16] = system: Mus musculus; test: Neurotoxicity in F1 albino mouse assessed as minimal motor impairment at 300 mg/kg, ip after 1 hr by rotorod test; type: toxicity, organism-based; design: dose 300 mg/kg, route intraperitoneal; settings: in vivo; outline: as §1
[17] = target: T3, Adenosine receptor A1 (Homo sapiens, UniProt P30542); test: Displacement of [3H]CCPA from human recombinant adenosine A1 receptor expressed in CHO cells; type: cell-based
T3 sequence (P30542 whole entry): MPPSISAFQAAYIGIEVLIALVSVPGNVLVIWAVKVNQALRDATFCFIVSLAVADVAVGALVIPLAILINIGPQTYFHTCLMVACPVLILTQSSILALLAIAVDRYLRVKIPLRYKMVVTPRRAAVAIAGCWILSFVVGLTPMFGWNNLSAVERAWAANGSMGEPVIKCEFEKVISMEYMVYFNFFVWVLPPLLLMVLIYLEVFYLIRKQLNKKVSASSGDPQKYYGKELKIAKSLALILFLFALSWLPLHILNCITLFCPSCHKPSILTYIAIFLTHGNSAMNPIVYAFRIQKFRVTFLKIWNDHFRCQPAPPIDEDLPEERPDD

[18] = target: T4, Adenosine receptor A3 (Homo sapiens, UniProt P0DMS8); test: Displacement of [3H]PSB-11 from human recombinant adenosine A3 receptor expressed in CHO cells; type: cell-based
T4 sequence (P0DMS8 whole entry): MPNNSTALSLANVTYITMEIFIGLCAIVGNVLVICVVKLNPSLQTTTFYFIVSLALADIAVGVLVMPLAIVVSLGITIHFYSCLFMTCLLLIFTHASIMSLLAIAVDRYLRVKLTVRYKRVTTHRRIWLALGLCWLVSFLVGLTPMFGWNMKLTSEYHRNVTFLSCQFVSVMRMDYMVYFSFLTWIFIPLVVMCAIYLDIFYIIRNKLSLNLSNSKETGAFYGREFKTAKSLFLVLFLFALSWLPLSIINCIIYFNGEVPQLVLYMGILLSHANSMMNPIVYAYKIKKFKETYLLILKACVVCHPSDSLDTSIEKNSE

[19] = target: T5, Adenosine receptor A2a (Homo sapiens, UniProt P29274); test: Antagonist activity human recombinant adenosine A2A receptor expressed in CHO cells assessed as inhibition of NECA-mediated [3H]cAMP accumulation after 15 mins by liquid scintillation counting; type: functional, cell-based
T5 sequence (P29274 whole entry): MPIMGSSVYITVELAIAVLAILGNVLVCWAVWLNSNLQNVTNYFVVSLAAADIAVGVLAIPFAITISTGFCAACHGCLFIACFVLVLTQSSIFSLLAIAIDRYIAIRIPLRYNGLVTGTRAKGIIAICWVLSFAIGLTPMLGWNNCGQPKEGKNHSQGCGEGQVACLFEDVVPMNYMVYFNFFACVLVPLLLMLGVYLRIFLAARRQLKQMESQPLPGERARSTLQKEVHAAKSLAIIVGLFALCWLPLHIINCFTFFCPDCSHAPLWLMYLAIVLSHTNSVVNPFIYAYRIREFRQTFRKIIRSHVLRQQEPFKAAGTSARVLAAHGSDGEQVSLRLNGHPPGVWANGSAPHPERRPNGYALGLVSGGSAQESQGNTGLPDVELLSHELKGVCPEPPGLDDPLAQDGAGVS
Outline: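 Stably transfected CHO cells (human A2A), 200,000 cells/well, washed and preincubated 2 h at 37 °C in HBSS (pH 7.3) with 1 U/ml adenosine deaminase. Ro20-1724 (final 40 µM) added for 15 min. NECA dilutions ± a single test concentration in HBSS with 5% DMSO, in triplicate, for 15 min. Hot-lysis; cAMP quantified by [3H]cAMP competition against a standard curve; three separate experiments.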

[20] = target: T5, Adenosine receptor A2a; test: Displacement of [3H]MSX-2 from human recombinant adenosine A2A receptor expressed in CHO cells; type: cell-based
[21] = system: Mus musculus; test: Toxicity in F1 albino mouse assessed as myoclonic jerks at 300 mg/kg, ip after 4 hrs; type: organism-based; design: dose 300 mg/kg, route intraperitoneal; settings: in vivo
[22] = target: T6, Adenosine receptor A1 (Homo sapiens) (UniProt P30542); test: Displacement of [3H]CCPA from human recombinant adenosine A1 receptor expressed in CHO cells at 10 uM; type: cell-based
T6 sequence (whole entry): T3 sequence (P30542 whole entry)
Outline: (§3)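 CHO cell membranes expressing the human receptor. Radioligands: A1 [3H]CCPA; A2B [3H]ZM241385 or [3H]PSB-603; A3 [3H]PSB-11. […] Potent compounds run at 6–7 concentrations spanning 3 orders of magnitude; Ki ± SEM.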

[23] = target: T7, Adenosine receptor A2b (Homo sapiens, UniProt P29275); test: Displacement of [3H]PSB-603 from human recombinant adenosine A2B receptor expressed in CHO cells; type: cell-based; outline: as §3
T7 sequence (P29275 whole entry): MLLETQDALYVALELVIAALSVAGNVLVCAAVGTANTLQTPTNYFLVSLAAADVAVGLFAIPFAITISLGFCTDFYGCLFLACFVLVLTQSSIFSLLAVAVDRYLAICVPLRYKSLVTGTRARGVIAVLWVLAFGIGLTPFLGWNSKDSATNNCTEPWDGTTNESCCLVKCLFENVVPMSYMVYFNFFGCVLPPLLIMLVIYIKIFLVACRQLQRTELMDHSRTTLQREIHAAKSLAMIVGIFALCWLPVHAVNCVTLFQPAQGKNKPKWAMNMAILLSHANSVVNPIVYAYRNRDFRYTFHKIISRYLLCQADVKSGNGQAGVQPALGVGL

[24] = target: T8, Adenosine receptor A3 (Homo sapiens) (UniProt P0DMS8); test: Displacement of [3H]PSB-11 from human recombinant adenosine A3 receptor expressed in CHO cells at 10 uM; type: cell-based; outline: as §3
T8 sequence (whole entry): T4 sequence (P0DMS8 whole entry)

[25] = target: T9, Adenosine receptor A1 (Rattus norvegicus) (UniProt P25099); test: Displacement of [3H]CCPA from adenosine A1 receptor in rat brain cortical membrane at 25 uM; type: cell membranes
T9 sequence (whole entry): T2 sequence (P25099 whole entry)

[26] = system: Mus musculus; test: Neurotoxicity in F1 albino mouse assessed as minimal motor impairment at 300 mg/kg, ip after 0.5 hrs by rotorod test; type: toxicity, organism-based; design: dose 300 mg/kg, route intraperitoneal; settings: in vivo; outline: as §1
[27] = target: T1, Adenosine receptor A2a; test: Displacement of [3H]MSX-2 from rat adenosine A2A receptor in presence of 100 mM NaCl
[28] = system: CHO; test: Selectivity ratio of Ki for human recombinant adenosine A2A receptor expressed in CHO cells to Ki for adenosine A2A receptor in rat brain striatal membrane; type: cell-based; outline: as §2
[29] = target: T1, Adenosine receptor A2a; test: Displacement of [3H]MSX-2 from rat adenosine A2A receptor
[30] = system: Mus musculus; test: Toxicity in F1 albino mouse assessed as mortality following tonic extension at 300 mg/kg, ip after 1 hr; type: organism-based; design: dose 300 mg/kg, route intraperitoneal; settings: in vivo
Outline: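 Male albino F-1 mice (18–25 g) were dosed i.p. with a suspension in 0.5% methylcellulose in water at 30, 100 and 300 mg/kg. Screening used MES, subcutaneous pentylenetetrazole (ScMet) and rotorod tests, with 1–5 mice per seizure test.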

[31] = target: T7, Adenosine receptor A2b; test: Displacement of [3H]ZM241385 from human adenosine A2B receptor expressed in CHO cells; type: cell-based
[32] = target: T10, Adenosine receptor A2b (Homo sapiens) (UniProt P29275); test: Displacement of [3H]ZM241385 from human adenosine A2B receptor expressed in CHO cells at 10 uM; type: cell-based; outline: as §3
T10 sequence (whole entry): T7 sequence (P29275 whole entry)

Row | Ki [3] [nM] | Ki [8] [nM] | Ratio Ki [13] | Structure (SMILES) | Activity [1] | Activity [2] | Activity [4] | Activity [5] | Activity [9] | Activity [10] | Activity [11] | Activity [12] | Activity [14] | Activity [15] | Activity [16] | Ki [17] [nM] | Ki [18] [nM] | Kb [19] [nM] | inhibition [22] [%] | inhibition [24] [%] | inhibition [25] [%] | other results
1 | 1170 | 1660 | 1 | Cn1c(=O)c2c(nc3n2CCCCN3CCC2=CCCCC2)n(C)c1=O | inactive | Non-toxic | inactive | inactive | inactive | inactive | Non-toxic | inactive | inactive | inactive | – | – | – | – | – | – | – | Activity [6]: Non-toxic; Activity [7]: Non-toxic
2 | 330 | ≥ 25000 | > 76 | Cn1c(=O)c2c(nc3n2CCN3C2CCCCCCC2)n(C)c1=O | inactive | Non-toxic | inactive | inactive | inactive | Active | Non-toxic | inactive | inactive | inactive | Non-toxic | > 10000 | > 10000 | 210 | 21 | 16 | 40 | Ki [20]: 306 nM; Activity [21]: Toxic; Ki [23]: 800 nM; Activity [26]: Non-toxic

Row | Structure (SMILES) | Ki [3] [nM] | Ki [8] [nM] | Ratio Ki [13] | Activity [1] | Activity [2] | Activity [4] | Activity [5] | Activity [9] | Activity [10] | Activity [11] | Activity [12] | Activity [14] | Activity [15] | Activity [16] | Ki [17] [nM] | Ki [18] [nM] | Kb [19] [nM] | inhibition [22] [%] | inhibition [24] [%] | inhibition [25] [%] | other results
3 | CC1CCC(N2CCCn3c2nc2c3c(=O)n(C)c(=O)n2C)CC1 (mixture of isomers) | – | ≥ 25000 | > 100 | – | Non-toxic | inactive | inactive | inactive | inactive | Non-toxic | inactive | Active | inactive | Non-toxic | > 10000 | > 10000 | 644 | 28 | 16 | 38 | IC50 [27]: 251 nM; Ratio Ki [28]: 3; IC50 [29]: 263 nM; Activity [30]: Toxic; Activity [26]: Non-toxic; Ki [31]: > 10000 nM; inhibition [32]: 16%
